In ChEMBL document CHEMBL1153726, “Synthesis and anticancer activity of sclerophytin-inspired hydroisobenzofurans” (Bioorg Med Chem Lett, 2009):

Assays:
[1] = test system: HCT-15; assay: Growth inhibition of human HCT15 cells at 1 nM after 96 hrs by MTT assay; format: functional; set-up: scale not given: the % may be the effect or the level left
[2] = test system: SR; assay: Growth inhibition of human SR cells after 96 hrs by MTT assay; format: functional
Outline: (§1)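 Tested in the NCI 60-cell-line panel in five-dose format; GI50 and LC50 values reported for each cell line.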

[3] = test system: RXF 393; assay: Growth inhibition of human RXF393 cells at 10 uM after 96 hrs by MTT assay; format: functional; set-up: scale not given: the % may be the effect or the level left
[4] = test system: SK-OV-3; assay: Growth inhibition of human SKOV3 cells at 1 nM after 96 hrs by MTT assay; format: functional; set-up: scale not given: the % may be the effect or the level left
[5] = test system: SW-620; assay: Growth inhibition of human SW620 cells at 100 nM after 96 hrs by MTT assay; format: functional; set-up: scale not given: the % may be the effect or the level left
[6] = test system: UO-31; assay: Growth inhibition of human UO31 cells at 10 nM after 96 hrs by MTT assay; format: functional; set-up: scale not given: the % may be the effect or the level left
[7] = test system: U-251; assay: Growth inhibition of human U251 cells at 1 nM after 96 hrs by MTT assay; format: functional; set-up: scale not given: the % may be the effect or the level left
[8] = test system: TK-10; assay: Growth inhibition of human TK10 cells at 100 nM after 96 hrs by MTT assay; format: functional; set-up: scale not given: the % may be the effect or the level left
[9] = test system: SF-295; assay: Growth inhibition of human SF295 cells at 1 uM after 96 hrs by MTT assay; format: functional; set-up: scale not given: the % may be the effect or the level left
[10] = test system: PC-3; assay: Growth inhibition of human PC3 cells at 100 nM after 96 hrs by MTT assay; format: functional; set-up: scale not given: the % may be the effect or the level left
[11] = test system: CAKI-1; assay: Growth inhibition of human Caki1 cells at 1 uM after 96 hrs by MTT assay; format: functional; set-up: scale not given: the % may be the effect or the level left
[12] = test system: NCI-H460; assay: Growth inhibition of human NCI-H460 cells at 1 uM after 96 hrs by MTT assay; format: functional; set-up: scale not given: the % may be the effect or the level left
[13] = test system: OVCAR-5; assay: Growth inhibition of human OVCAR5 cells at 1 nM after 96 hrs by MTT assay; format: functional; set-up: scale not given: the % may be the effect or the level left
[14] = test system: SK-MEL-28; assay: Growth inhibition of human SK-MEL-28 cells at 100 nM after 96 hrs by MTT assay; format: functional; set-up: scale not given: the % may be the effect or the level left
[15] = test system: IGROV-1; assay: Growth inhibition of human IGROV1 cells at 10 nM after 96 hrs by MTT assay; format: functional; set-up: scale not given: the % may be the effect or the level left
[16] = Antitumor activity against human KB3 cells after 96 hrs by MTT assay; format: functional, cell-based; conditions: KB3, 96 h
Outline: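 Human KB-3 carcinoma cells exposed to increasing compound concentrations; viability read by MTT colorimetric assay after 96 h. Values are means of triplicate assays, expressed relative to untreated controls.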

[17] = test system: CAKI-1; assay: Growth inhibition of human Caki1 cells at 10 nM after 96 hrs by MTT assay; format: functional; set-up: scale not given: the % may be the effect or the level left
[18] = test system: PC-3; assay: Growth inhibition of human PC3 cells at 1 uM after 96 hrs by MTT assay; format: functional; set-up: scale not given: the % may be the effect or the level left
[19] = test system: Malme-3M; assay: Growth inhibition of human MALME-3M cells at 1 nM after 96 hrs by MTT assay; format: functional; set-up: scale not given: the % may be the effect or the level left
[20] = test system: T47D; assay: Growth inhibition of human T47D cells after 96 hrs by MTT assay; format: functional; outline: as §1
[21] = test system: SNB-75; assay: Growth inhibition of human SNB75 cells at 1 nM after 96 hrs by MTT assay; format: functional; set-up: scale not given: the % may be the effect or the level left
[22] = test system: ACHN; assay: Growth inhibition of human ACHN cells at 1 uM after 96 hrs by MTT assay; format: functional; set-up: scale not given: the % may be the effect or the level left
[23] = test system: DU-145; assay: Growth inhibition of human DU145 cells at 10 uM after 96 hrs by MTT assay; format: functional; set-up: scale not given: the % may be the effect or the level left
[24] = Growth inhibition of human Hs 578T cells at 1 nM after 96 hrs by MTT assay; format: functional; set-up: scale not given: the % may be the effect or the level left
[25] = Growth inhibition of human Hs 578T cells at 10 nM after 96 hrs by MTT assay; format: functional; set-up: scale not given: the % may be the effect or the level left
[26] = test system: T47D; assay: Growth inhibition of human T47D cells at 1 uM after 96 hrs by MTT assay; format: functional; set-up: scale not given: the % may be the effect or the level left
[27] = test system: 786-0; assay: Growth inhibition of human 786-0 cells at 10 uM after 96 hrs by MTT assay; format: functional; set-up: scale not given: the % may be the effect or the level left
[28] = test system: LOX IMVI; assay: Growth inhibition of human LOXIMVI cells at 1 nM after 96 hrs by MTT assay; format: functional; set-up: scale not given: the % may be the effect or the level left
[29] = test system: UACC-62; assay: Growth inhibition of human UACC62 cells at 10 nM after 96 hrs by MTT assay; format: functional; set-up: scale not given: the % may be the effect or the level left
[30] = test system: COLO 205; assay: Growth inhibition of human COLO205 cells at 10 uM after 96 hrs by MTT assay; format: functional; set-up: scale not given: the % may be the effect or the level left
[31] = test system: COLO 205; assay: Growth inhibition of human COLO205 cells at 1 nM after 96 hrs by MTT assay; format: functional; set-up: scale not given: the % may be the effect or the level left
[32] = test system: SK-OV-3; assay: Growth inhibition of human SKOV3 cells after 96 hrs by MTT assay; format: functional; conditions: SK-OV-3, 96 h; outline: as §1
[33] = test system: Malme-3M; assay: Growth inhibition of human MALME-3M cells at 100 nM after 96 hrs by MTT assay; format: functional; set-up: scale not given: the % may be the effect or the level left
[34] = test system: NCI-H322M; assay: Growth inhibition of human NCI-H322M cells after 96 hrs by MTT assay; format: functional
Outline: (§2)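 Run in the NCI 60 human tumour cell line panel as a five-dose assay. GI50 and LC50 were reported for each cell line.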

[35] = test system: SK-MEL-2; assay: Growth inhibition of human SK-MEL-2 cells at 1 uM after 96 hrs by MTT assay; format: functional; set-up: scale not given: the % may be the effect or the level left
[36] = test system: UO-31; assay: Growth inhibition of human UO31 cells after 96 hrs by MTT assay; format: functional; conditions: UO-31, 96 h; outline: as §1
[37] = test system: HOP-92; assay: Growth inhibition of human HOP92 cells at 10 nM after 96 hrs by MTT assay; format: functional; set-up: scale not given: the % may be the effect or the level left
[38] = test system: HCC 2998; assay: Growth inhibition of human HCC2998 cells at 10 nM after 96 hrs by MTT assay; format: functional; set-up: scale not given: the % may be the effect or the level left
[39] = test system: SK-MEL-28; assay: Growth inhibition of human SK-MEL-28 cells at 10 nM after 96 hrs by MTT assay; format: functional; set-up: scale not given: the % may be the effect or the level left
[40] = test system: MDA-MB-231; assay: Growth inhibition of human MDA-MB-231 cells after 96 hrs by MTT assay; format: functional; conditions: MDA-MB-231, 96 h; outline: as §2
[41] = test system: T47D; assay: Growth inhibition of human T47D cells at 1 nM after 96 hrs by MTT assay; format: functional; set-up: scale not given: the % may be the effect or the level left
[42] = test system: MCF7; assay: Growth inhibition of human MCF7 cells at 1 nM after 96 hrs by MTT assay; format: functional; set-up: scale not given: the % may be the effect or the level left
[43] = read-out: LC50 (the source's name)
[44] = read-out: Log10GI50 (converted)
[45] = read-out: Log10LC50 (converted)

C=C(C)[C@H]1CC=C(C)C2=CO[C@@H](c3ccccc3F)[C@@H]21
Activity [1]: 94%
GI50 ([2]; read-out: GI50): 0.798 µM
CC50 [2, 43]: 23.9 µM
GI50 [2, 44]: 0.794 µM
CC50 [2, 45]: 24 µM
TGI ([2]; read-out: Log10TGI (converted)): 3.72 µM
TGI ([2]; read-out: TGI): 3.67 µM
Activity [3]: 98.38%
Activity [4]: 98%
Activity [5]: 101%
Activity [6]: 83%
Activity [7]: 98%
Activity [8]: 92%
Activity [9]: 30%
Activity [10]: 70%
Activity [11]: 37%
Activity [12]: 31%
Activity [13]: 97%
Activity [14]: 93%
Activity [15]: 85%
IC50 [16]: 1 µM
Activity [17]: 93%
Activity [18]: 20%
Activity [19]: 97%
GI50 ([20]; read-out: GI50): 2.24 µM
CC50 [20, 43]: > 100 µM
GI50 [20, 44]: 2.24 µM
CC50 [20, 45]: > 100 µM
TGI ([20]; read-out: Log10TGI (converted)): 11 µM
TGI ([20]; read-out: TGI): 11.1 µM
Activity [21]: 85%
Activity [22]: 39%
Activity [23]: 105.62%
Activity [24]: 83%
Activity [25]: 83%
Activity [26]: 2%
Activity [27]: 93.62%
Activity [28]: 97%
Activity [29]: 81%
Activity [30]: 101.29%
Activity [31]: 101%
GI50 ([32]; read-out: GI50): 12.3 µM
CC50 [32, 43]: > 100 µM
GI50 [32, 44]: 12.3 µM
CC50 [32, 45]: > 100 µM
TGI ([32]; read-out: Log10TGI (converted)): 38.9 µM
TGI ([32]; read-out: TGI): 39.3 µM
Activity [33]: 74%
GI50 ([34]; read-out: GI50): 9.5 µM
CC50 [34, 43]: 54.6 µM
GI50 [34, 44]: 9.55 µM
CC50 [34, 45]: 55 µM
TGI ([34]; read-out: Log10TGI (converted)): 23.4 µM
TGI ([34]; read-out: TGI): 23.2 µM
Activity [35]: 31%
GI50 ([36]; read-out: GI50): 6.32 µM
CC50 [36, 43]: 49.2 µM
GI50 [36, 44]: 6.31 µM
CC50 [36, 45]: 49 µM
TGI ([36]; read-out: Log10TGI (converted)): 20.9 µM
TGI ([36]; read-out: TGI): 20.8 µM
Activity [37]: 69%
Activity [38]: 89%
Activity [39]: 93%
GI50 ([40]; read-out: GI50): 6.73 µM
CC50 [40, 43]: 55.9 µM
GI50 [40, 44]: 6.76 µM
CC50 [40, 45]: 56.2 µM
TGI ([40]; read-out: Log10TGI (converted)): 22.4 µM
TGI ([40]; read-out: TGI): 22.3 µM
Activity [41]: 98%
Activity [42]: 93%
